Assay results as given in PubChem BioAssay AID2648 (Johns Hopkins Ion Channel Center, 2010).
Among all 310,000 compounds or so, about 1,100 (0.35%) were called active.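 Rule for the calls: active = fluorescence ratio B-score, a plate-corrected score, at least three library SD, with initial intensity B-score within 5 SD; inactive = the rest.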 Many of the other results were omitted from the sample, so actives are more common in it than they were.

The compounds below were run against Potassium voltage-gated channel subfamily KQT member 1 (Homo sapiens) (UniProt P51787) (assay: human KCNQ1 current enhancers – cell-based, thallium flux, high-throughput, primary screen (AID 2648)). Settings: CHO-K1 KCNQ1, thallium flux FluxOR fluorescence, at 10 µM; stronger effect = higher value.
Outline: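 Assay system: CHO-K1 cells stably expressing KCNQ1; Medium: assay buffer with matched DMSO; Also added: K+/Tl+ depolarizing stimulus; Dosing: single dose; Timing: dye 90 min, compound 20 min, room temperature; Measured by: kinetic FluxOR thallium fluorescence, 10-s 1-Hz baseline, 110-s post-stimulus read; Read-out: peak-minus-minimum fluorescence over initial fluorescence, negative-control normalized, B-scored.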

Potassium voltage-gated channel subfamily KQT member 1 (Homo sapiens), sequence (P51787 whole entry, looked up): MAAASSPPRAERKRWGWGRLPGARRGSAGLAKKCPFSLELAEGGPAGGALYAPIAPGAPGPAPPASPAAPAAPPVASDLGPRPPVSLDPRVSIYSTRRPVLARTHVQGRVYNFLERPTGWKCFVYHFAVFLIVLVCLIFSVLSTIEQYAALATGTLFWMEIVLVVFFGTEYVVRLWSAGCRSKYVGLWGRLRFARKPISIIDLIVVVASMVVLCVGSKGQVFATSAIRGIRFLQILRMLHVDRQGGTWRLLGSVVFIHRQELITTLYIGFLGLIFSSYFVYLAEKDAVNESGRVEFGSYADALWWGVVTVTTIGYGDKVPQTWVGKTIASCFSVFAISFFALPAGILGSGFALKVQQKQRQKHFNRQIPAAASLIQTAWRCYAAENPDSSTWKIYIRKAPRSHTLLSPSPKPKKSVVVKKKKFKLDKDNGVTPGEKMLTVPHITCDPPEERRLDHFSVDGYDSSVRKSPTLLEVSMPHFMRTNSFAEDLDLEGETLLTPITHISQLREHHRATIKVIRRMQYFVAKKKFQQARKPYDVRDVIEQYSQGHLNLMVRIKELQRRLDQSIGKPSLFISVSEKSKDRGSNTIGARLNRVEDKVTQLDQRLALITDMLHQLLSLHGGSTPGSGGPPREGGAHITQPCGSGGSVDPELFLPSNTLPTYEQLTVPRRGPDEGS

Structure (SMILES) | B-score
Cc1cccc(NC(=O)NC(=S)NC(=O)c2ccccc2)c1 | inactive
C/C(=N\NC(=S)Nc1ccc(C)cc1)c1cc2ccccc2o1 | 28 (active)
Cc1ccc(CNC(=O)CCC(=O)N2CC(C)Sc3ccccc32)cc1 (centres undefined) | inactive
Cc1ccc(C(=O)CN2C(=O)NC3(CCc4ccccc43)C2=O)c(C)c1 (centres undefined) | inactive
Oc1c(Cl)cc(Cl)c(Cl)c1Cc1c(O)c(Cl)cc(Cl)c1Cl | 87 (active)
COc1ccc(C(=O)NC(=S)NNC(=O)c2c(-c3ccccc3)noc2C)cc1 | inactive
CCC1(C)Cc2c(sc3nc(SC)[nH]c(=O)c23)CO1 (centres undefined) | inactive
CCCc1noc2c1/C(=N\O)CCC2 | inactive
CCc1cc2c(=O)c(-c3ccon3)c(N)oc2cc1OC | inactive
CCOc1cc(C)c(S(=O)(=O)NCc2ccccn2)cc1C | inactive
CC(=O)Nc1sc2c(c1C(c1cccc(F)c1)N1CCN(CCO)CC1)CCCC2 (centres undefined) | inactive
O=C(Nc1ccc(F)c([N+](=O)[O-])c1)C1CCCO1 (centres undefined) | inactive
CCOc1ccc(Br)cc1S(=O)(=O)Nc1cccc(S(=O)(=O)N(CC)CC)c1 | inactive
CCOc1ccc(N(CC)S(=O)(=O)c2cccc3nsnc23)cc1 | inactive
CC(=O)NS(=O)(=O)c1ccc(NC(=O)/C=C/c2ccccc2Cl)cc1 | inactive
CC(=O)C12CC(C)=C(C)CC1CC1C3CCC4=CC(=O)CCC4(C)C3CCC12C (centres undefined) | inactive
CCn1c(O)c(N=NC(=O)c2cccc(S(=O)(=O)N3CCCCC3)c2)c2ccccc21 | inactive
Cc1oc2cc3oc(=O)ccc3cc2c1C | inactive
Cc1ccc(OCC(=O)NCCCNC(=O)c2ccco2)cc1C | inactive
O=C(Nc1ccccc1)c1cc2ccccc2[nH]1 | inactive
CCCCNC(=O)C1CCCNC1=O (centres undefined) | inactive
CC(C)NC(=O)C(c1ccc(F)cc1)N(C(=O)CCC(=O)Nc1ccccn1)c1ccccc1F (centres undefined) | inactive

Structure (SMILES) | B-score
O=C(Oc1c(-c2ccco2)oc2ccccc2c1=O)c1cccnc1 | 15 (active)
CCN(CC)S(=O)(=O)c1ccc(Cl)c(NC(=O)c2ccncc2)c1 | inactive
O=S(=O)(Nc1cccc(-c2ccc(N3CCOCC3)nn2)c1)c1ccc(Cl)c(Cl)c1 | inactive
COc1ccc(-n2c(-c3ccc(OC)c(OC)c3)n[nH]c2=S)cc1 | inactive
COP1(=O)C[C@@H](O)[C@@H](O)[C@@H](COCc2ccccc2)O1 (some centres undefined) | inactive
CC1(C)C2CC[C@]3(C)C(CC=C4[C@@H]5C[C@@](C)(CO)CC[C@]5(C(=O)O)CC[C@]43C)[C@@]2(C)CC[C@@H]1O (some centres undefined) | inactive
CC1CCN(S(=O)(=O)c2ccc3c(ccn3CC(=O)O)c2)CC1 | inactive
CC(=O)c1c(C)[nH]c(C(=O)OCC(=O)Nc2sc3c(c2C#N)CCCC3)c1C | inactive
Cc1cc(Nc2cc(N3CCN(C)CC3)nc(Sc3ccc(NC(=O)C4CC4)cc3)n2)n[nH]1 | 7 (active)
COc1cc(NS(=O)(=O)c2ccc3ccccc3c2)c2ncccc2c1 | 14 (active)
CCc1ccc(Oc2coc3cc(O)ccc3c2=O)cc1 | inactive
O=C(COC(=O)c1ccccc1Br)Nc1nnc(-c2ccccc2)o1 | inactive
O=C(CSc1nccc(=O)[nH]1)Nc1ccc(N2CCOCC2)c(Cl)c1 | inactive
N#CCc1ccc(OC(=O)c2cccnc2)cc1 | inactive
NC(=O)Cc1ccc2c(c1)[nH]c1ccccc12 | inactive
CC(C)(C)C1CCc2c(sc3nc(SCC(N)=O)nc(N)c23)C1 (centres undefined) | inactive
COC(=O)c1sccc1NC(=O)CSc1ccccc1NS(=O)(=O)c1cc(Cl)ccc1Cl | 12 (active)
Cc1cccc(NC(=O)c2cccnc2Cl)n1 | inactive
COC(=O)c1sc(NC(=S)NC(=O)c2ccc(C)cc2)nc1C | 18 (active)
CCNC(=S)Nc1ccc(OC(F)(F)F)cc1 | inactive
Cc1[nH][nH]c(=O)c1C(c1ccc(-c2ccc(Cl)cc2)o1)c1c(C)[nH][nH]c1=O | 25 (active)
Cc1ccc(S(=O)(=O)N(CC(=O)NCCSC2CCCCC2)c2ccccc2F)cc1 | inactive

Structure (SMILES) | B-score
CC1(C)CC[C@]2(C(=O)O)CC[C@]3(C)C(=CCC4[C@@]5(C)CC[C@H](O)C(C)(C)C5[C@H](O)C[C@]43C)[C@@H]2C1 (some centres undefined) | 10 (active)
Cc1cc(C)nc(N2CCC(C(=O)Nc3ccc4c(c3)OCCO4)CC2)n1 | inactive
Cc1cc(=O)oc2c(C)c(OCC(=O)NCCN3CCOCC3)ccc12 | inactive
CN1CCN(S(=O)(=O)c2ccc(NC(=S)NC(=O)C3CC3)cc2)CC1 | inactive
Cc1cccc(/C(N)=N/OC(=O)c2ccccc2Cl)c1 | inactive
COc1ccc(C(=O)n2nc(-c3ccc(C)cc3)nc2N)cc1OC | inactive
Cc1ccc(C)c(NC(=O)C(OC(=O)c2ccc(C)s2)c2ccccc2)c1 (centres undefined) | inactive
COc1cccc(NC(=S)NCc2ccccn2)c1 | inactive
CC(CC(=O)Nc1ccccc1)n1ccnc1 (centres undefined) | inactive
COc1cccc2sc(N(CCCN(C)C)C(=O)CCS(=O)(=O)c3ccccc3)nc12 | 8 (active)
COc1ccccc1OCc1nc2ccccc2s1 | inactive
c1ccc(-c2cc3c(NCC4COc5ccccc5O4)ncnc3s2)cc1 (centres undefined) | inactive
Cc1ccc(N(CC(=O)NC2CCCCC2)C(=O)CCCC(=O)Nc2ccccn2)c(C)c1 | inactive
Cc1cc(C)c(C#N)c(SCC(=O)NN2CC(=O)N(c3ccccc3F)CC2=O)n1 | inactive
O=C(NCCc1ccco1)C(=O)NCCC1CCCCN1S(=O)(=O)c1ccccc1 (centres undefined) | inactive
C/C(=N/NC(=S)Nc1ccccc1)c1ccc2c(c1)OCO2 | inactive
O=C(N1CCOCC1)N1CCOCC1 | inactive
Cc1ccc(C(=O)NC(=S)Nc2ccccc2C)cc1 | inactive
CCCOc1ccc(C(=O)C(CCC(CNCC)C(=O)c2ccc(OCCC)cc2)CNCC)cc1 (centres undefined) | inactive
CCO[C@H]1OC(C(=O)Nc2ccccc2)=C[C@@H](C2CC2)[C@@H]1CCCO | inactive
CC(C)c1ccc2c(c1)c(SC(C)(C)C)c(CC(C)(C)C(=O)O)n2Cc1ccc(Cl)cc1 | 44 (active)
CCOC(=O)N1CCN(C(=O)C(C)NC(=O)c2ccco2)CC1 (centres undefined) | inactive

Structure (SMILES) | B-score
COc1ccc(C(=O)NC(=S)NC2CCCCC2)cc1 | inactive
CCCCn1c(=S)[nH]c2ccccc2c1=O | 18 (active)
O=c1c2cc(Br)ccc2nc(-c2cccc(Cl)c2)n1O | 89 (active)
Cc1ccc(OS(=O)(=O)c2ccc(-c3csc(C)n3)s2)c(C)c1 | inactive
COC(=O)c1sc(NC(=O)c2csc3c2CCCC3)nc1C | inactive
FC(F)(F)c1ccc(CN2C[C@@H]3C(c4ccccc4)C4(c5ccccc5)CC3(C4)[C@H]2c2ccccc2)cc1 (some centres undefined) | inactive
COc1ccc(OC)c(CCNC(=O)c2nn(C)c3c2CS(=O)(=O)c2ccccc2-3)c1 | inactive
O=C(Nc1ccc(CN2CCOCC2)cc1)c1cc(Cl)ccc1Cl | inactive
COc1ccc(C(=O)NNC(=S)NC(=O)c2ccccc2)cc1 | 10 (active)
CCc1ccc(NC(=O)COC(=O)c2cccs2)cc1 | inactive
O=C(NNC(=S)NC1CCCCC1)c1ccccc1Cl | inactive
COc1ccc(/C=C2\SC(=N)N(c3ccc(F)cc3)C2=O)cc1 | inactive
O=C(C1=C(O)C(=O)N(CCOCCO)C1c1ccccn1)c1cccs1 (centres undefined) | inactive
CCCc1nc2sc3c(c2c(=O)n1NC(=O)CCCl)CCCC3 | inactive
Cc1ccc(/C=N/NC(=O)CSc2ccccn2)o1 | inactive
O=C(N/N=C\c1cc2c(cc1Cl)OCO2)c1ccc(Br)s1 | inactive
O=C1N[C@@H](Cc2ccccc2)C(=O)N2[C@H]1C[C@]1(Br)c3ccccc3N(S(=O)(=O)c3ccccc3)[C@H]21 | inactive
[O-][n+]1c2c(nn1-c1ccc(Cl)c(Cl)c1)-c1nonc1CC2 | inactive
Cc1ccc(CNC(=O)[C@@H](NC(=O)Cc2ccccc2)C(C)C)cc1 | inactive
CN(c1ccccn1)c1ncnc2[nH]ncc12 | inactive
CC(=O)N(CCCN(C)C)c1nc2ccc(C)cc2s1 | inactive
O=C1c2ccccc2NC(c2ccc(-c3cccc(Cl)c3)o2)N1O (centres undefined) | 10 (active)

Structure (SMILES) | B-score
Cc1cc2occ(CC(=O)NNC(=O)c3ccccc3F)c2cc1C | inactive
COc1ccc(C(=O)NNC(=S)NC(=O)c2ccccc2[N+](=O)[O-])cc1 | inactive
CC1=C/C(=N\OS(=O)(=O)c2ccccc2)C=CC1=O | 9 (active)
Oc1ccc(N=Nc2nccs2)c(O)c1 | inactive
O=C1CCCc2c1nc(-c1cccc(Cl)c1)n2O | inactive
O=C(NC1=NCCS1)[C@H](Cc1ccccc1)N1C(=O)c2ccccc2C1=O | inactive
COc1ccc(-n2cc(-c3ccccc3)c3c(=S)nc[nH]c32)cc1 | 8 (active)
CCN(CC)S(=O)(=O)c1ccc(NC(=O)c2cccnc2Cl)c(NC(=O)c2cccnc2Cl)c1 | 13 (active)
O=C(N1CCCCC1)N1CCN(C(=O)N2CCCCC2)CC1 | 10 (active)
Cc1ccc(O)c(NC(=S)NC(=O)COc2ccc(Br)cc2)c1 | 8 (active)
O=C(CNS(=O)(=O)c1ccc(Br)s1)NCc1ccc2c(c1)OCO2 | inactive
O=C(Nc1ccc2ccccc2c1)/C(=C/c1cccc(Br)c1)NC(=O)c1ccco1 | inactive
CC(C)COC(=O)C1C2C=CC3(CN(C(C)c4ccc(Br)cc4)C(=O)C13)O2 (centres undefined) | inactive
CC(C)C(=O)Nc1ccc(C(=O)NNC(=O)c2cccs2)cc1 | inactive
CCn1c(=S)[nH]c2sc3c(c2c1=O)CCCCC3 | 92 (active)
CCC1(C)Cc2c(sc3nc4n(c(=O)c23)CCCS4)CO1 (centres undefined) | inactive
Nc1ccc(N=Nc2ccccc2Cl)c(N)n1 | inactive
COc1ccc(NC(=O)C(=O)NCC(c2ccco2)N2CCc3ccccc3C2)cc1 (centres undefined) | inactive
Cc1ccc(NC(=O)c2cc3ccccc3o2)cc1 | inactive
COc1ccc(C(=O)C2CCCN(C(=O)c3cnsn3)C2)c(C)c1 (centres undefined) | inactive
O=C1NC(c2ccccc2)CCC1(Cl)Cl (centres undefined) | inactive
